Assay [1] in a line: reduced viability of SK-BR-3 breast cancer cells – cell-based, 24 h, human, pilot screen (AID 572;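 active = viability at or below 10% of carrier control in both of two separate runs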;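 note: compound exposure lasted between 18 and 24 h rather than exactly 24 h; 100% = carrier-treated control wells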). As to conditions: SK-BR-3 viability, CellTiter-Glo luminescence, at 10 µM, stronger effect = lower value. A general note: Cellular ATP, detected with luciferase, serves as a proxy for viable cell number.
Assay [2] in a line: HUVEC growth inhibition – cell-based, human, primary screen (AID 575;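 active = viability at or below 30% in both replicate assays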;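 note: 100% = median of untreated cell wells with 0.1% DMSO on each plate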). The following applies: HUVEC proliferation, CellTiter-Glo luminescence, 72 h; at 10 µM; stronger effect = lower value. Summed up:
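Test system: primary human umbilical vein endothelial cells; medium: endothelial basal medium with 2% FBS plus growth supplements; dosing: 10 µM compound only; times: 72 h treatment at 37 °C; signal: CTG luminescence; read-out: % viability relative to median vehicle-well signal on each plate; control set: vehicle and MePR control wells; plate: 384-well, collagen-coated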

Assay [3] is described as follows: H69AR cell proliferation blockers – human, duplicate replicates, primary screen (AID 580).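 Note: 100% = mean luminescence of untreated wells and 0% = no signal.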 As to conditions: H69AR lung tumor cells viability, ATP luminescence, 72 h; at 10 µM; stronger effect = lower value.
A short description of assay [4]: MRP1 drug-resistance reversers in H69AR cells – cell-based, doxorubicin co-treatment, pilot screen (AID 601;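 active = viability loss from added drug above about 55%, and viability with drug at most 40%, in both replicates, limit read from the data, passing the limit was not always enough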). The following applies: CellTiter-Glo, 72 h, at 10 µM; for differential viability (reversal): stronger effect = higher value.
The nature of assay [5]: yeast transport mutant growth inhibition pilot in 384-well plates, post-Golgi transport modulator project (AID 636; in the data active = inhibition above about 31%). The following applies: absorbance 615 nm, about 18 h, stronger effect = higher value.
The nature of assay [6]: growth suppression of yeast trafficking mutant, preliminary HTS, modulators of trafficking downstream of Golgi apparatus project, 1536-format plate, OD 615 nm (AID 637; in the data active = inhibition above about 30%). The following applies: yeast transport mutant growth, absorbance 615 nm, 18 h; stronger effect = higher value.
Where [7] appears, read: H69AR cells + 2 uM doxorubicin, measured here: viability with 2 uM doxorubicin, stronger effect = lower value.
Where [8] appears, read: H69AR cells, compound alone cytotoxicity.

This is an account of results in PubChem BioAssay.

The source made the active and inactive calls.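 Rule for the calls, unless noted: active = viability at or under a set limit in both replicates, limit being median viability minus 3 SD (cut at about 48% in these data, passing the limit was not always enough); inconclusive = at or under the limit in just one replicate; inactive = at or above the limit in both replicates.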

For the molecule `O=C(Nc1ccc(Cl)cc1C(=O)O)c1ccc2c(c1)C(=O)N(Cc1ccco1)C2=O`, the viability (in general, a read-out of living cells in per cent, often relative to untreated cells) in assay [1] is 72% (inactive); in assay [2], 86.6% (inactive); in assay [3] it was 93.3% (inactive); in assay [4] (setting [7]), 84.7%; in assay [4] (setting [8]) it was 93.3%. The differential viability (reversal) in assay [4] (H69AR cells + 2 uM doxorubicin) was 8.62% (inactive). Besides, the inhibition (in general, the change of the read-out against control, counted positive when it falls) in assay [5] was -8.49% (inactive); in assay [6] it was 0.48% (inactive).
For the molecule `O=C(O)CCN(CCC(=O)O)c1nnc(SCc2ccccc2)s1`, the viability in assay [1] was 91% (inactive); in assay [2] it was 107% (inactive); in assay [3], 93.6% (inactive); in assay [4] (setting [7]) it was 86.5%; in assay [4] (setting [8]), 93.6%. Moreover, the differential viability (reversal) in assay [4] (H69AR cells + 2 uM doxorubicin) is 7.11% (inactive). Moreover, the inhibition in assay [5] was -6.16% (inactive); in assay [6], -3.55% (inactive).
As to `O=C(CSc1nc2ccccc2o1)NC(=O)NCc1ccco1`, the viability in assay [1] is 92% (inactive); in assay [2] it was 96.3% (inactive); in assay [3], 89.3% (inactive); in assay [4] (setting [7]) it was 86.1%; in assay [4] (setting [8]), 89.3%. The differential viability (reversal) in assay [4] (H69AR cells + 2 uM doxorubicin) is 3.28% (inactive). Further, the inhibition was -3.51% (inactive) in assay [5] and -1.27% (inactive) in assay [6].
Take `CCc1c(C(=O)Nc2ncn(Cc3cccc(C)c3)n2)csc1C`: the viability was 105% (inactive) in assay [1]; 112% (inactive) in assay [2]; 85.6% (inactive) in assay [3]; 81.3% in assay [4] (setting [7]); 85.6% in assay [4] (setting [8]). For the same molecule, the differential viability (reversal) in assay [4] (H69AR cells + 2 uM doxorubicin) was 4.33% (inactive). Further, the inhibition in assay [5] is -2.84% (inactive); in assay [6] it was -1.64% (inactive).
In the case of `CCOc1ccc(-c2cc(C(=O)N3CCN(c4ccccn4)CC3)c3ccccc3n2)cc1`, the viability is 127% (inactive) in assay [1]; 43.5% (inactive) in assay [2]; 12.5% (active) in assay [3]; 79.2% in assay [4] (setting [7]); 12.5% in assay [4] (setting [8]). Also, the differential viability (reversal) in assay [4] (H69AR cells + 2 uM doxorubicin) was -66.7% (inactive). Also, the inhibition in assay [5] is 0.13% (inactive); in assay [6], -0.49% (inactive).
As to `Cc1cc(-c2ccccc2)nnc1NCCN1CCOCC1`, the viability in assay [1] is 98% (inactive); in assay [2], 85.7% (inactive); in assay [3], 89.7% (inactive); in assay [4] (setting [7]), 92.1%; in assay [4] (setting [8]) it was 89.7%. The differential viability (reversal) in assay [4] (H69AR cells + 2 uM doxorubicin) was -2.49% (inactive). Further, the inhibition in assay [5] is 1.69% (inactive); in assay [6], -3.17% (inactive).
On to `N#CC1=C(N)N(c2ccc(Oc3ccccc3)cc2)C(=O)C1`, for which the viability was 130% (inactive) in assay [1]; 106% (inactive) in assay [2]; 90.2% (inactive) in assay [3]; 82% in assay [4] (setting [7]); 90.2% in assay [4] (setting [8]). Moreover, in assay [4] (H69AR cells + 2 uM doxorubicin), the differential viability (reversal) was 8.2% (inactive). The inhibition in assay [5] is -5.62% (inactive); in assay [6], 0.48% (inactive).
With `Cc1nc(C)n(C(C)CC(=O)O)n1` (stereo unspecified), the viability in assay [1] was 103% (inactive); in assay [2], 127% (inactive); in assay [3], 103% (inactive); in assay [4] (setting [7]), 97.2%; in assay [4] (setting [8]), 103%. Also, the differential viability (reversal) in assay [4] (H69AR cells + 2 uM doxorubicin) was 5.71% (inactive). The inhibition is -4% (inactive) in assay [5] and 1.27% (inactive) in assay [6].
Take `COc1ccccc1OCc1ccc(C(=O)N2CCN(C(=O)c3ccco3)CC2)cc1`: the viability in assay [1] was 116% (inactive); in assay [2], 111% (inactive); in assay [3] it was 99.2% (inactive); in assay [4] (setting [7]), 93.9%; in assay [4] (setting [8]), 99.2%. The differential viability (reversal) in assay [4] (H69AR cells + 2 uM doxorubicin) was 5.35% (inactive). In addition, the results for the inhibition in assay [5] and in assay [6] were -4.13% (inactive) and -9.82% (inactive), respectively.
Turning to `Cc1cc(NC(=O)c2ccccc2)ncc1NC(=O)c1ccco1`, the viability is 94% (inactive) in assay [1]; 96.2% (inactive) in assay [2]; 109% (inactive) in assay [3]; 99.9% in assay [4] (setting [7]); 109% in assay [4] (setting [8]). In assay [4] (H69AR cells + 2 uM doxorubicin), the differential viability (reversal) is 9.27% (inactive). Further, the inhibition was -4.42% (inactive) in assay [5] and 0.32% (inactive) in assay [6].
In the case of `CC(C)(C)NS(=O)(=O)c1ccc(CCC(=O)O)cc1`, the viability was 100% (inactive) in assay [1]; 105% (inactive) in assay [2]; 94.8% (inactive) in assay [3]; 100% in assay [4] (setting [7]); 94.8% in assay [4] (setting [8]). Also, in assay [4] (H69AR cells + 2 uM doxorubicin), the differential viability (reversal) is -5.2% (inactive). The inhibition in assay [5] was -3.42% (inactive); in assay [6], -1.45% (inactive).
As for `CC(=O)N1CN(C2CCCC2)Cc2c1sc1c2CCCC1`, the viability in assay [1] is 95% (inactive); in assay [2] it was 103% (inactive); in assay [3], 101% (inactive); in assay [4] (setting [7]), 117%; in assay [4] (setting [8]), 101%. For the same molecule, the differential viability (reversal) in assay [4] (H69AR cells + 2 uM doxorubicin) was -16% (inactive). For the same molecule, the inhibition in assay [5] was -8.22% (inactive); in assay [6], 0.36% (inactive).
